From ChEMBL document CHEMBL1131333, “2-Iminohomopiperidinium salts as selective inhibitors of inducible nitric oxide synthase (iNOS)” (J Med Chem, 1998) come the findings set out here.

Structures are written as SMILES.

For assay [1], the target named is T1, Nitric oxide synthase 1 (Homo sapiens, UniProt P29475). Nature of the assay: Inhibitory activity evaluated from soluble cell extract of human Neuronal nitric oxide synthase and partially purified by DEAE-sepharose chromatography. The procedure, abridged: (§1)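 Recombinant human iNOS, eNOS or nNOS expressed in Sf9 cells (baculovirus). L-[3H]arginine to [3H]citrulline conversion in Tris pH 7.6 with BSA, DTT, CaCl2, FAD, tetrahydrobiopterin, NADPH and 30 μM final L-arginine. Calmodulin at 40 nM final for eNOS and nNOS only. 15 min at 37 °C, stopped with EGTA/HEPES pH 5.5, Dowex separation, scintillation counting. At least duplicate.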

Assay [2] concerns the target T2, Nitric oxide synthase, inducible (Mus musculus, UniProt P29477).
T2 sequence (P29477 whole entry): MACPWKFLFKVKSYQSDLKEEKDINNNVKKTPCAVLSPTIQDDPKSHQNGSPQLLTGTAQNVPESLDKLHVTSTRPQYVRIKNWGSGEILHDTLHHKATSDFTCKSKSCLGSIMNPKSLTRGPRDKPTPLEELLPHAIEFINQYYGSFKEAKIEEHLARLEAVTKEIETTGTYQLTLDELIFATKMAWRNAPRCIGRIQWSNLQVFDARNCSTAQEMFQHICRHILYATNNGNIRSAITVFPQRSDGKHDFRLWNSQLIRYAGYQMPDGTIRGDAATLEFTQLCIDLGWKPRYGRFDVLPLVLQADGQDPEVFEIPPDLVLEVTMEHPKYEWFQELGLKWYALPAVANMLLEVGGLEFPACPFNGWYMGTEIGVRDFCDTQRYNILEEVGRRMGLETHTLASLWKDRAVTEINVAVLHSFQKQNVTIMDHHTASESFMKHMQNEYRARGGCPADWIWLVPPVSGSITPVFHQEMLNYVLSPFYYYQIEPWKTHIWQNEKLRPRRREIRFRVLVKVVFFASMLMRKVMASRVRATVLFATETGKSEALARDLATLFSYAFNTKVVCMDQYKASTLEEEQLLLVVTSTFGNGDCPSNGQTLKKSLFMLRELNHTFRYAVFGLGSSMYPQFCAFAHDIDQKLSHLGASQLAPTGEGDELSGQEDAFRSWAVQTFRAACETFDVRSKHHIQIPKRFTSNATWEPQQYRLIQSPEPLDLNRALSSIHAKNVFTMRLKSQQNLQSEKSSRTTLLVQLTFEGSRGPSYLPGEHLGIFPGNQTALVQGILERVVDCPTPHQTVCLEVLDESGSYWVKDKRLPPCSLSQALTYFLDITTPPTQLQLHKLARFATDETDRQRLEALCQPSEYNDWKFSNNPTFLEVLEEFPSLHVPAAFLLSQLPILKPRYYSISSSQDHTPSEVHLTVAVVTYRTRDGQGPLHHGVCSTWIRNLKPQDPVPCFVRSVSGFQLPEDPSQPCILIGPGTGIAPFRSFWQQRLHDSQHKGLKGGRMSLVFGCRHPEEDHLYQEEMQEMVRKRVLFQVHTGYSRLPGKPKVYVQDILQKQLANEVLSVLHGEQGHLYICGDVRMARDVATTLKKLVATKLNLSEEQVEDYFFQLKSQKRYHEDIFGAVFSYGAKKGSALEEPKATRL
Nature of the assay: The ability of compound to inhibit mouse Inducible nitric oxide synthase in LPS stimulated mouse RAW cells was determined. It counts as cell-based. A digest of the protocol: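 RAW 264.7 cells plated at 2×10^5/well and induced 17 h with 10 μg/mL LPS (E. coli O111:B4). Washed, preincubated 1 h on ice in Krebs Ringer/HEPES pH 7.5 with glucose, 30 μM L-arginine and five inhibitor concentrations, then 2 h at 37 °C. Nitrite measured fluorometrically.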

Assay [3] deals with Nitric oxide synthase, inducible (Homo sapiens, UniProt P35228). In words: Inhibitory activity evaluated for soluble cell extract of human Inducible nitric oxide synthase and partially purified by DEAE-sepharose chromatography. The procedure, abridged:
as §1

A further assay addresses T3, Nitric oxide synthase 3 (Homo sapiens, UniProt P29474).
T3 sequence (P29474 whole entry): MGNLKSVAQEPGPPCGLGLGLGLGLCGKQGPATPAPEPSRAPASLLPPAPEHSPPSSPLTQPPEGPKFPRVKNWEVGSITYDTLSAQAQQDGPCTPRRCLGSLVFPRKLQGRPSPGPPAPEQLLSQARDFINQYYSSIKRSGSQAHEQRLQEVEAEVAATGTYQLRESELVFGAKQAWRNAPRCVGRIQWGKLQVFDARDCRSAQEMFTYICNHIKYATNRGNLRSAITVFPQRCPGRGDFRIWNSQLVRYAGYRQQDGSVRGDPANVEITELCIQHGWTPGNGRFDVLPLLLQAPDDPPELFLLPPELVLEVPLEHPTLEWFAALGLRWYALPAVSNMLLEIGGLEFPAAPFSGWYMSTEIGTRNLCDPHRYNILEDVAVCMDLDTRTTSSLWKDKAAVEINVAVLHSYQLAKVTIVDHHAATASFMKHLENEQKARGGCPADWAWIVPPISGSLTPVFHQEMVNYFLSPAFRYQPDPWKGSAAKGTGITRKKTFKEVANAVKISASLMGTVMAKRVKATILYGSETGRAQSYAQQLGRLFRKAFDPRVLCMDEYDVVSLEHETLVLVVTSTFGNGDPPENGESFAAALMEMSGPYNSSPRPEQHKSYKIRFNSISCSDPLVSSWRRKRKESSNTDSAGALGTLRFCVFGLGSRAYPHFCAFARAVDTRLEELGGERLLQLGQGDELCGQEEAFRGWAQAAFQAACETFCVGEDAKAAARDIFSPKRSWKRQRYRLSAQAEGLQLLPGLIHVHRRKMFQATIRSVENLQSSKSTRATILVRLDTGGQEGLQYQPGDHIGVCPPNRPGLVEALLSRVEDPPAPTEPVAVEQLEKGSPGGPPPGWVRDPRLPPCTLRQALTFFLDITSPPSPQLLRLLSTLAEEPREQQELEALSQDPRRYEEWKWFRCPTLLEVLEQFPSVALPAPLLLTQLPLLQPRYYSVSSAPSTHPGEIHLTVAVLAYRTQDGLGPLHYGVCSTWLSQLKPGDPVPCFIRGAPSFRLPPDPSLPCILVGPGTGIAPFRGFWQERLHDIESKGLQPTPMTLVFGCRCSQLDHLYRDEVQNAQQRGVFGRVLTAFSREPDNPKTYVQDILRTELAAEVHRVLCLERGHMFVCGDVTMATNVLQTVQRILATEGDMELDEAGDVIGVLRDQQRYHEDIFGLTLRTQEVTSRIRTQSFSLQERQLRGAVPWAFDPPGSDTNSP
Nature of the assay: Inhibitory activity evaluated from soluble cell extract of human endothelia constitutive enzyme (Endothelial nitric oxide synthase) and partially purified by DEAE-sepharose chromatography. The procedure, abridged:
as §1

In assay [4] the target is T1, Nitric oxide synthase 1. Nature of the assay: Inhibitory activity evaluated from soluble cell extract of Neuronal nitric oxide synthase and partially purified by DEAE-sepharose chromatography.
Assay [5] addresses Nitric oxide synthase, inducible (Rattus norvegicus) (UniProt Q06518). In words: The ability of compounds to inhibit Inducible nitric oxide synthase in LPS-treated male Lewis rats at 10 mg/kg dose. It counts as organism-based. Further details: dose 10 mg/kg. A digest of the protocol: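 Rats dosed 10 mg/kg orally by gavage 1 h before LPS (10 mg/kg ip). Blood taken 5 h after LPS; plasma filtered through a 10 000 MW cutoff filter, and nitrite/nitrate measured fluorometrically. Percent inhibition calculated relative to rats given LPS alone.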

The target of assay [6] is T1, Nitric oxide synthase 1. In words: Inhibitory activity evaluated from soluble cell extract of human nNeuronal nitric oxide synthase and partially purified by DEAE-sepharose chromatography. The procedure, abridged:
as §1

Sequence of Nitric oxide synthase, inducible (Homo sapiens, UniProt P35228) (P35228 whole entry): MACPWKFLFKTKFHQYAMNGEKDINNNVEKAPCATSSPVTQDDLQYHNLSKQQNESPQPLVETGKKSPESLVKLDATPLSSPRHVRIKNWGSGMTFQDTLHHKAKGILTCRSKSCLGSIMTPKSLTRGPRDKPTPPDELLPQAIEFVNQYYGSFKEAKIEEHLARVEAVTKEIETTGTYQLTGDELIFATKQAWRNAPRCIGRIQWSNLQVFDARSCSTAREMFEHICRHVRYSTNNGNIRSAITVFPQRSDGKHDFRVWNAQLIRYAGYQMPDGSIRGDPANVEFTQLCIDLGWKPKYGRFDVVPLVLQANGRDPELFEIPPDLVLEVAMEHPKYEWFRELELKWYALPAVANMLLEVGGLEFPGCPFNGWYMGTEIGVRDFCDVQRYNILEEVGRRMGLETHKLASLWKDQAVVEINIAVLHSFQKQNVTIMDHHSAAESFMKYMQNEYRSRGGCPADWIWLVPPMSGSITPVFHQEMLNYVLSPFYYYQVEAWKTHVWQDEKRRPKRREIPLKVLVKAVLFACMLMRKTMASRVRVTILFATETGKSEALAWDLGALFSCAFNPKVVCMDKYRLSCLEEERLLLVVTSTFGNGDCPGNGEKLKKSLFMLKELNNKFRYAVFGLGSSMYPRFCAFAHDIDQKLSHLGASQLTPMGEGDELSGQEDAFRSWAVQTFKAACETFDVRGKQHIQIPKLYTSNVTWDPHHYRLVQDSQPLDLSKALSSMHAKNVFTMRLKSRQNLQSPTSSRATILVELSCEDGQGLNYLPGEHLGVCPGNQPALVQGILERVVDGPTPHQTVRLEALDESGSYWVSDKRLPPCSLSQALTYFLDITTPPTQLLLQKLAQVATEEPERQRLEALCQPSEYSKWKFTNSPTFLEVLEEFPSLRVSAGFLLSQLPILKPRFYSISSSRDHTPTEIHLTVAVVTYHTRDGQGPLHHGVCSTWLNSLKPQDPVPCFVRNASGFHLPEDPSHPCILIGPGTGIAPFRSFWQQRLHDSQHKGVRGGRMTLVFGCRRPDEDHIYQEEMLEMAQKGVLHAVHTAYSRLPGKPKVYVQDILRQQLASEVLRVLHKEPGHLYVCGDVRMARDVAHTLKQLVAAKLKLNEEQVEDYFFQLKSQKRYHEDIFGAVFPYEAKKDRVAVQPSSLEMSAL
Sequence of Nitric oxide synthase, inducible (Rattus norvegicus) (Q06518 whole entry): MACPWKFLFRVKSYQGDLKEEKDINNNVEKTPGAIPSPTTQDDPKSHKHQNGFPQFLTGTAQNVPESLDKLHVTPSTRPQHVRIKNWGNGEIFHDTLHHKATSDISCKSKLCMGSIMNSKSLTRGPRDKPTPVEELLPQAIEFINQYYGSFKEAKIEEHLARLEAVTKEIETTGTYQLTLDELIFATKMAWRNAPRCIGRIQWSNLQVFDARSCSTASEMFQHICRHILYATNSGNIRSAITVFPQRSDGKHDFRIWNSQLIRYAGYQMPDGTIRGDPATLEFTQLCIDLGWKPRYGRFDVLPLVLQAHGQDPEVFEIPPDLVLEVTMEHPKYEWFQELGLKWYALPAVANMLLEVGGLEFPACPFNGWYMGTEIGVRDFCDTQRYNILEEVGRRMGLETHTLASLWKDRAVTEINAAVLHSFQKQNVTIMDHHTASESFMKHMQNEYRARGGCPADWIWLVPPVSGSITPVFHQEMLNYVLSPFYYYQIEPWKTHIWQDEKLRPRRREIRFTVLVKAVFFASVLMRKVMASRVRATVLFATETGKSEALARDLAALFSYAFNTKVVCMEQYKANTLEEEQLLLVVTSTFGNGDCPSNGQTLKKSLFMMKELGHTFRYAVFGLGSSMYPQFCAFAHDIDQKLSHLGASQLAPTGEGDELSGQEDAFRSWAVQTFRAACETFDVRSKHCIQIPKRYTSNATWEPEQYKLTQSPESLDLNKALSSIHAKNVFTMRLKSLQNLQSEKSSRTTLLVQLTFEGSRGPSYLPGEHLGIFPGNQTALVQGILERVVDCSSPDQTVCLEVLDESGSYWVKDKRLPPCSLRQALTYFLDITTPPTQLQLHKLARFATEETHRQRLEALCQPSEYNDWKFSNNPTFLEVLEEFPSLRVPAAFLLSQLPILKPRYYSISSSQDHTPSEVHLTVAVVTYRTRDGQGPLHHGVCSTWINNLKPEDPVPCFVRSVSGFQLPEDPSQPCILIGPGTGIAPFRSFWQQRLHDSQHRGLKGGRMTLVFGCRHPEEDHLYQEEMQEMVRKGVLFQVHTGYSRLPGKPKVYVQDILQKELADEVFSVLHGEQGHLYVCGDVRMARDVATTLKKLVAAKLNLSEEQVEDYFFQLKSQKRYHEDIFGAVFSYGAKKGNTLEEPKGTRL
T1 sequence (P29475 whole entry): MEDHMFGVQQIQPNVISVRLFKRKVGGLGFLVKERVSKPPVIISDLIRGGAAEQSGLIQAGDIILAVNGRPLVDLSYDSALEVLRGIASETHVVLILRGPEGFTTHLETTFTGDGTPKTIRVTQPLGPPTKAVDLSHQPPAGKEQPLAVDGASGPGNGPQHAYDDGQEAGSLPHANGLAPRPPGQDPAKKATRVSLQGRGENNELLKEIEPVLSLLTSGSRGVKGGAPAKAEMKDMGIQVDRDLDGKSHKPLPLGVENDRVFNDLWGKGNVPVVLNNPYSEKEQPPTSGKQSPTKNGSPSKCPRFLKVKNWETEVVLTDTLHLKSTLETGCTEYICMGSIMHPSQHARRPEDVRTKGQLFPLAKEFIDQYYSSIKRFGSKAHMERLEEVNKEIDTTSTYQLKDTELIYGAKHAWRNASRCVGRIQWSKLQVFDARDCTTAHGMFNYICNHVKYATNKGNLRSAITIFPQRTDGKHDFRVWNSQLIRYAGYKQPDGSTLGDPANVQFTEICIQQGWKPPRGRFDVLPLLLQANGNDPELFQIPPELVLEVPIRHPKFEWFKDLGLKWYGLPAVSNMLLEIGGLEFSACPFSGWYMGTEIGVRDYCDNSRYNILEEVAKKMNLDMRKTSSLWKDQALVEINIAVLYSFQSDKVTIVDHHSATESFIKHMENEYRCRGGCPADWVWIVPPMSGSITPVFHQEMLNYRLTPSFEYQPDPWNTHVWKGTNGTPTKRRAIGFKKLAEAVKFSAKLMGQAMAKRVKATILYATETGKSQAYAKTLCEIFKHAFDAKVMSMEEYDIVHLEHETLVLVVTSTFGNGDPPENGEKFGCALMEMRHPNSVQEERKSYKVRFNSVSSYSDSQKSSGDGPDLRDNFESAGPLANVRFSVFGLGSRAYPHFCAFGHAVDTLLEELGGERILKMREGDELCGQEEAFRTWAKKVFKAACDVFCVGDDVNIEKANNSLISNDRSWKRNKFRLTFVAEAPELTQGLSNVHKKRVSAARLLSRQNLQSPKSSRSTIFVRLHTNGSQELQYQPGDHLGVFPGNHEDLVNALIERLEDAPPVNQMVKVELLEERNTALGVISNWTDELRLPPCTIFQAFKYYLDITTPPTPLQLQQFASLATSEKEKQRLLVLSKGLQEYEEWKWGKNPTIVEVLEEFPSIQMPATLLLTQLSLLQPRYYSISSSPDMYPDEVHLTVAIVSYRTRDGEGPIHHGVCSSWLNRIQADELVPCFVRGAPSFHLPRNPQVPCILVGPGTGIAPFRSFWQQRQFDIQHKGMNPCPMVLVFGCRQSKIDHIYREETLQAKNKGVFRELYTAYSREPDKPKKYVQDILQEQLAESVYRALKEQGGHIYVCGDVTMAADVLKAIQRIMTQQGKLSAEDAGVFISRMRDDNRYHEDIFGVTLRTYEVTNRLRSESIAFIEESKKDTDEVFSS

Turning to `CCC(CC)CC1CCCCC(N)=N1` (configuration not stated), the IC50 (as a rule, the concentration at which inhibition is half-maximal) turned out to be 5.4 µM against Nitric oxide synthase 1 [1], 3.3 µM in assay [2], 2.1 µM in assay [3] and 660 µM against Nitric oxide synthase 3.

With `CCC1CCCCN=C1N` (configuration not stated), the concentration for half-maximal inhibition (IC50) is 2.4 µM against Nitric oxide synthase 1 [4] and 38 µM at Nitric oxide synthase 3.

Consider `C=CCC1CCCCC(N)=N1` (configuration not stated), for which the inhibition (commonly the percentage by which the read-out fell short of the control) in assay [5] is 80%. Besides, half-maximal inhibition against Nitric oxide synthase 3 (IC50) was put at 21 µM.

Consider `NC1=NCCCCC1`, for which the IC50 amounted to 54 µM in assay [2], 2.1 µM in assay [3] and 15 µM at Nitric oxide synthase 3.

As for `C=CCC1CCCCN=C1N` (configuration not stated), the IC50 came out at 16 µM at Nitric oxide synthase 1 [4], 19 µM in assay [2], 5.8 µM in assay [3] and 380 µM on Nitric oxide synthase 3.

For the molecule `C[C@@H]1CCCC(N)=NC1`, the IC50 at Nitric oxide synthase 1 [6] stood at 3.8 µM; against Nitric oxide synthase 3, 39 µM.

`CCCC1CCCCC(N)=N1` (configuration not stated): the inhibition in assay [5] was 85%. For the same molecule, the IC50 against Nitric oxide synthase 3 is 9.5 µM.

Consider `CCCCC1CCCCC(N)=N1` (configuration not stated), for which the IC50 is 0.85 µM at Nitric oxide synthase 1 [6], 1.6 µM in assay [2], 0.5 µM in assay [3] and 103 µM against Nitric oxide synthase 3. In assay [5], the inhibition came to 60%.

With `NC1=NC(c2ccccc2)CCCC1` (configuration not stated), the IC50 turned out to be 6.6 µM against Nitric oxide synthase 1 [1], 31 µM in assay [2], 14 µM in assay [3] and 215 µM against Nitric oxide synthase 3.

In the case of `CC1CCN=C(N)CC1` (configuration not stated), the IC50 against Nitric oxide synthase 1 [4] is 11 µM; in assay [2], 24 µM; in assay [3] it was 5.8 µM; against Nitric oxide synthase 3 it was 39 µM.
